What is called IC50 is the concentration needed to halve the response being measured. A higher IC50 goes with weaker potency. The term ED50 denotes the dose at which the effect has come halfway, by size or by number of responders. Low values mean an effect at a small dose, high ones a need for a large dose. Usually inhibition stands for the share of the control response that was lost under treatment. High values mean strong suppression, low ones little suppression.

The target in assay [1] is Glutamate NMDA receptor. Kind of assay: Tested in vitro for antagonistic activity at N-methyl-D-aspartate glutamate receptor by measuring displacement of [3H]TCP from crude synaptic membrane preparations obtained from rat brain. Format: functional. The procedure, abridged:
(§1)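 Same membranes incubated in triplicate 60 min at 25 °C with 2.5 nM [3H]TCP, 3 μM L-glutamate, 1 μM glycine, test drug. Nonspecific binding defined with 100 μM MK-801. Vacuum filtration on 0.1% PEI-pretreated filters, ice-cold buffer rinses, scintillation counting. IC50 with 95% confidence limits by nonlinear logistic regression over 5–10 concentrations.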

The test system of assay [2] is Mus musculus. Kind of assay: Effective dose against NMDA-induced lethality in mice on ip administration. It is filed as functional.
Assay [3] has as its target Glutamate NMDA receptor. Kind of assay: Displacement of [3H]CPP from rat brain synaptic membrane N-methyl-D-aspartate glutamate receptor. The procedure, abridged:
(§2)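 Crude synaptic membranes, thawed, washed once in Tris-HCl, resuspended at 0.3–0.5 mg protein/mL (Lowry). Affinity from displacement of [3H]CPP binding per Murphy's method.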

The target of assay [4] is T1, Glutamate NMDA receptor (Rattus norvegicus) (UniProt P35439+Q00959+Q00960+Q00961+Q62645+Q8VHN2+Q9R1M7). Kind of assay: Tested in vitro at 100 uM for antagonistic activity at N-methyl-D-aspartate glutamate receptor by measuring displacement of [3H]TCP from crude synaptic membrane preparations obtained from rat brain. Format: functional. Summed up:
as §1
Background: Loss of bound radioactivity is the signal in a displacement assay; it reports binding, not function.

Assay [5] is filed under the species Rattus norvegicus. Kind of assay: Effect on infarct volume in the rat was determined by rat permanent focal ischemia model. It is filed as functional. The procedure, abridged:
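Male Fisher-344 rats (290–310 g) under 2–4% isoflurane. Right common carotid occluded and distal MCA electrocoagulated transcranially, body temperature 37 ± 1 °C. Single iv bolus via tail vein (1 mL/kg, 10 mg/kg in 0.9% NaCl) 5 min post-occlusion. At 24 h, cresyl violet-stained 20 μm frozen sections at 400-μm intervals; infarct volume by image analysis; mean ± SE.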

The target in assay [6] is T1, Glutamate NMDA receptor (Rattus norvegicus). Kind of assay: Tested in vitro at 10000 nM for binding affinity at N-methyl-D-aspartate glutamate receptor by measuring displacement of [3H]CPP from crude synaptic membrane preparations obtained from rat brain. The procedure, abridged: as §2

With `O=C1C2=NCCCN(C/C=C/P(=O)(O)O)C2=C1O`, the IC50 was over 100000 nM in assay [1] and over 10000 nM in assay [3]. In assay [2], this compound yielded an ED50 of over 5 mg/kg.

In the case of `CC1(C)CN=C2C(=O)C(O)=C2N(CCP(=O)(O)O)C1`, in assay [4], the inhibition worked out at 59%. The 50% effective dose (ED50) in assay [2] was determined as 22 mg/kg. The same compound yielded an IC50 in assay [3] of 280 nM.

For `O=C1C2=NCCCN(Cc3nn[nH]n3)C2=C1O`, the 50% inhibitory concentration (IC50) in assay [1] was 18000 nM; in assay [3], 38 nM. The median effective dose (ED50) in assay [2] was over 10 mg/kg.

With `O=c1c2c(c1=O)N(CCP(=O)(O)O)CCCN2` [PERZINFOTEL], the half-maximal inhibitory concentration (IC50) in assay [1] amounted to 7600 nM; in assay [3], 30 nM. The compound also gave an Infarct volume in assay [5] of 43.2 mm**3. In addition, the ED50 in assay [2] worked out at 2.1 mg/kg.

The compound `Nc1c(NCCP(=O)(O)O)c(=O)c1=O` registered an ED50 in assay [2] of 29 mg/kg.

In assay [4], `O=C([O-])CN1CCCN=C2C(=O)C(O)=C21.[Na+]` displayed an inhibition of 64%. In addition, the median effective dose (ED50) in assay [2] was over 20 mg/kg. For the same compound, in assay [3], the IC50 is 550 nM.

On to `O=C1C2=NCC(O)CN(CCP(=O)(O)O)C2=C1O` (configuration not stated), for which the half-inhibitory concentration (IC50) was 10000 nM in assay [1] and 19 nM in assay [3]. For the same compound, the ED50 in assay [2] stood at 1.8 mg/kg.

`O=C1C2=NCCCN(CCc3nnn[nH]3)C2=C1O` returned an IC50 in assay [1] of over 100000 nM. For the same compound, the inhibition in assay [6] amounted to 41%. In assay [2], this compound gave a 50% effective dose (ED50) of over 5 mg/kg.

For the compound `O=C1C2=NCCCN(CCCP(=O)(O)O)C2=C1O`, the IC50 was over 100000 nM in assay [1] and over 1000 nM in assay [3]. The ED50 in assay [2] was over 10 mg/kg.

In the case of `O=C1C2=NCCN(CCP(=O)(O)O)C2=C1O`, the IC50 is 29000 nM in assay [1] and 92 nM in assay [3]. The compound further had an ED50 in assay [2] of 6.1 mg/kg.

Turning to `O=C1C(O)=C2/C1=N\CCCCN2CCP(=O)(O)O`, the values for the IC50 in assay [1] and in assay [3] were 36000 nM and 49 nM, respectively. In assay [2], this compound yielded an ED50 of over 3 mg/kg.

In the case of `O=C(O)[C@@H]1C[C@H](CP(=O)(O)O)CCN1` (single isomer, unassigned) [SELFOTEL], the 50% inhibitory concentration (IC50) in assay [1] is 22000 nM. In assay [2], this compound returned a median effective dose (ED50) of 1.5 mg/kg.

For the compound `O=C([O-])CCN1CCCN=C2C(=O)C(O)=C21.[Na+]`, in assay [4], the inhibition is 53%. This compound also yielded a 50% effective dose (ED50) in assay [2] of over 20 mg/kg. In assay [3], this compound yielded an IC50 of 340 nM.
